Assays:
[1] = The Hexosaminidase release concentration in CPII mouse mastcells transfected with TNF-alpha 3' reporter gene plasmid was measured; format: functional
[2] = (§1) The Inhibitory potency on CPII mouse mastcells transfected with TNF-alpha 3' reporter gene plasmid was measured by reporter gene assay; format: functional
[3] = The cell toxicity on CPII mouse mast cells transfected with TNF-alpha 3' nontranslated sequences reporter gene plasmid; format: cell-based; conditions: read-out: TC50 (the source's name)
[4] = as §1; format: functional; remark: listed apart in the source
How it was run: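 Clone 12: CPII cells stably carrying a TNFα promoter–luciferase–TNFα 3′ construct. Cells exposed to compound 1 h, then triggered with (dinitrophenyl)albumin/anti-dinitrophenyl-IgE complex. Luciferase read after 6 h incubation. Screening single dose 10 μM; a hit was over 50% inhibition of induction with under 20% toxicity.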

Compound	IC50 [1]	IC50 [2]	CC50 [3]	IC50 [4]
CC(C)(C)c1ccc(C2=Cc3ccc(N(Cc4ccccc4)Cc4ccccc4)cc3C3=NCCCN23)cc1	0.6 µM	0.6 µM	2.6 µM	
CC(C)(C)c1ccc(C2=Cc3ccc(NC(=O)Cc4ccccn4)cc3C3=NCCCN23)cc1	4.8 µM	4.8 µM	8.8 µM	
CC(C)(C)c1ccc(C2=Cc3ccccc3C3=NCCCN23)cc1	0.7 µM	0.9 µM	5.7 µM	
CC(C)(C)c1ccc(C2=C(Cc3ccccc3)c3ccccc3C3=NCCCN32)cc1	2.9 µM	2 µM	5 µM	
CC(C)(C)c1ccc(C2=Cc3ccc(N/C(S)=N/C4CCCCC4)cc3C3=NCCCN23)cc1	3.3 µM	2.6 µM	9.9 µM	
CCOc1ccc(CC2=C(CCCc3cccc4ccccc34)N3CCCN=C3c3ccccc32)cc1	3.5 µM	1.5 µM	5.5 µM	
C1=C(c2ccc(OCc3ccccc3)cc2)N2CCCN=C2c2ccccc21	0.9 µM	0.8 µM	3.5 µM	
N[C@@H](Cc1ccccc1)C1=Cc2ccccc2C2=NCCCN12	> 25 µM	> 10 µM	> 25 µM	
CCCCC1=C(c2ccc(C(C)(C)C)cc2)N2CCCN=C2c2ccccc21	0.6 µM	0.3 µM	2.1 µM	
C1=C(Cc2ccccc2)c2ccccc2C2=NCCCN12	> 10 µM		> 10 µM	> 10 µM
C1=C(c2ccccc2)N2CCCN=C2c2ccccc21	12 µM		> 10 µM	> 10 µM
CC(C)(C)c1ccc(C2=Cc3ccc(NC(=O)Nc4ccc(Cl)cc4Cl)cc3C3=NCCCN23)cc1	17 µM	3.3 µM	5.8 µM	
CCCCCCC1=Cc2ccccc2C2=NCCCN12	4.5 µM		> 10 µM	> 10 µM
C1=C(c2ccc(CCc3ccccc3)cc2)N2CCCN=C2c2ccccc21	0.5 µM		2.1 µM	0.7 µM
CCOc1ccc(CC2=C(c3ccc(CCc4ccccc4)cc3)N3CCCN=C3c3ccccc32)cc1	2.6 µM	0.9 µM	9 µM	
C[Si](C)(C)c1ccc(C2=C(Cc3ccccc3)c3ccccc3C3=NCCCN32)cc1	1.2 µM	0.8 µM	5.5 µM	
C1=C(/C=C/c2ccccc2)N2CCCN=C2c2ccccc21	4.1 µM	> 10 µM	> 10 µM	
CCCCC1=C(c2ccc(CCc3ccccc3)cc2)N2CCCN=C2c2ccccc21	0.3 µM	0.2 µM	2.7 µM	
CC(C)(C)c1ccc(C2=Cc3ccc(NC(=O)NC4CCCCC4)cc3C3=NCCCN23)cc1	2.1 µM	1.7 µM	4.8 µM	
Clc1ccc(C2=Cc3ccccc3C3=NCCCN23)cc1	5.5 µM		> 10 µM	> 10 µM
c1ccc(CCc2ccc(C3=C(Cc4ccccc4)c4ccccc4C4=NCCCN43)cc2)cc1	0.9 µM	0.6 µM	2.2 µM	
CN(C)CCC1=C(c2ccc(C(C)(C)C)cc2)N2CCCN=C2c2ccccc21	> 10 µM	> 10 µM	> 10 µM	
CC(C)(C)c1ccc(C2=Cc3ccc(N)cc3C3=NCCCN23)cc1	3 µM	1.7 µM	7.8 µM	
Clc1ccc(OCC2=Cc3ccccc3C3=NCCCN23)cc1	> 25 µM		> 10 µM	9 µM
C[Si](C)(C)c1ccc(C2=Cc3ccccc3C3=NCCCN23)cc1	0.5 µM		3.2 µM	0.8 µM
C1=C(c2ccc(-c3ccccc3)cc2)N2CCCN=C2c2ccccc21	1.7 µM		3.9 µM	1.5 µM
CC1=Cc2ccccc2C2=NCCCN12	> 25 µM		> 10 µM	> 10 µM
COc1cc(C2=Cc3ccccc3C3=NCCCN23)cc(OC)c1OC	> 25 µM		> 10 µM	> 10 µM

Source: ChEMBL document CHEMBL1131374, “Inhibition of Fc epsilon RI-mediated activation of mast cells by 2,3,4-trihydropyrimidino[2,1-a]isoquinolines” (J Med Chem, 1998)
